Screening data deposited in PubChem by several laboratories.
In the library only some 3.5% were active in any assay of this set; here they are far more common.
WT yeast gro inh: growth inhibition of WT strain, primary screen, mitochondrial fusion inhibitor project, WT and mutant strains, chemical genetic; inhibition, % at 10 µM; 190,000 tested, 2.1% active; mitochondrial fusion phenotypic screen; AID 1362, 2008; in the data active = inhibition above about 58%; tested in S. cerevisiae
MEKK3 PB1 HTS: modulators of MEKK3-MEK5 PB1 binding, primary screen, biochemical, wildtype MEKK3, multiplex bead flow cytometry, Alexa488-MEK5. 290,000 tested, 1.4% active. AID 1529, 2009. Mitogen-activated protein kinase kinase kinase 3 (Homo sapiens), Q99759. bead-based flow cytometry, Alexa488-MEK5 binding to MEKK3; actives lie on both sides; 0 = blocked by unlabeled MEK5, 100 = vehicle. binding response (% of control), % at 10 µM;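 active = binding response more than 3 SD above or below the average of its plate-row segment, actives on both sides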;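 also: Alexa488 bead fluorescence after subtracting the streptavidin-only scavenger bead signal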
Target sequence (Q99759 whole entry, looked up): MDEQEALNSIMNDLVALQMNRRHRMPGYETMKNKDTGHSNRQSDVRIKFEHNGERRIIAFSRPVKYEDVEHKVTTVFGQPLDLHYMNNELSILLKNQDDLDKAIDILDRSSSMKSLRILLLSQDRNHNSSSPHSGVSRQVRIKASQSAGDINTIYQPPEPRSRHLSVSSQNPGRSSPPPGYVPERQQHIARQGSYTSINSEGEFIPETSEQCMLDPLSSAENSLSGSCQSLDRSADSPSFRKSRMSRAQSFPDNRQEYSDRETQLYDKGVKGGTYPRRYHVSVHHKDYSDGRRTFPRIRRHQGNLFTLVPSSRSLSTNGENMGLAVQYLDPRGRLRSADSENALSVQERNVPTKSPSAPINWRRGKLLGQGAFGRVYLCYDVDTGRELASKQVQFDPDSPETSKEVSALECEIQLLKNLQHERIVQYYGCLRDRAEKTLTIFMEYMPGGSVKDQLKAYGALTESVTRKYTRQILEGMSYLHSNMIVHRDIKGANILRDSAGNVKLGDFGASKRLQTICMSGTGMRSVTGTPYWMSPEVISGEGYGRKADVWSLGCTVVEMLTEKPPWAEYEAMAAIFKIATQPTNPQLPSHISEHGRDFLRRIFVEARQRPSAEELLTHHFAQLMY
ABCG2 inh: ABCG2 efflux pump inhibitors, primary screen, multiplex with ABCB1, IgMXP3 cells, flow cytometry; Broad substrate specificity ATP-binding cassette transporter ABCG2 (Homo sapiens), Q9UNQ0; JC-1 efflux; inhibition, % at 6.6 µM; 190,000 tested, 0.1% active; AID 1325, 2008;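 active = inhibition above 80%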;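 also: 0% = DMSO and 100% = nicardipine control wells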
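System: two drug-resistant human cell lines, ABCG2 and ABCB1; controls: nicardipine high and DMSO low controls; times: 10 min exposure at 25 °C with rotation, no wash; detection: flow cytometry of retained JC-1 fluorescence; read-out basis: percent efflux inhibition, scaled nicardipine 100% to DMSO 0%; doses: one concentration, 6.6 µM final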
ABCB1 inh: ABCB1 efflux pump inhibitors, primary screen, cell-based, multiplex, flow cytometry, ABCG2 counter-screen; ATP-dependent translocase ABCB1 (Homo sapiens), P08183; CCRF-Adr cells, JC-1 efflux; inhibition, % at 6.6 µM; 190,000 tested, 0.067% active; in the data active = inhibition above about 40%;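 also: 0% = vehicle and 100% = reference inhibitor; higher value means more JC-1 retained so stronger ABCB1 efflux block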
MEKK2 WT-MEK5: modulators of MEK5 binding to wildtype MEKK2, primary screen, biochemical, multiplex bead flow cytometry, Alexa488-MEK5 | Mitogen-activated protein kinase kinase kinase 2 (Homo sapiens), Q9Y2U5 | Alexa488-MEK5 binding to MEKK2 WT; actives lie on both sides | binding response (% of control), % at 10 µM | 290,000 tested, 1.1% active | AID 1531, 2009; in the data active = binding response below about 67% or above about 130%
MEKK2 mut-MEK5: MEK5 binding signal on mutant MEKK2 PB1, primary screen, biochemical, multiplex bead flow cytometry, Alexa488-MEK5. Alexa488-MEK5 binding to MEKK2 mutant. percent response, % at 10 µM. 290,000 tested, 0.35% active; in the data active = percent response above about 24%, passing the limit was not always enough
MEKK2wt confirm: modulators of MEK5 binding to wildtype MEKK2, confirmation, biochemical, single concentration, multiplex bead flow cytometry | shares compounds with MEKK3 PB1 HTS | Alexa488-MEK5 binding to MEKK2 WT; actives lie on both sides | binding response (% of control), % at 10 µM | 5,900 tested, 2.4% active | AID 1892, 2009; in the data active = binding response below about 16% or above about 210%; inactive = in between
MEKK2mut confirm: mutant MEKK2 PB1-MEK5 binding signal retest – biochemical, single concentration, multiplex bead flow cytometry, confirmation; AID 1893, 2009; 5,900 tested, 2% active; shares compounds with MEKK3 PB1 HTS; Alexa488-MEK5 binding to MEKK2 mutant; percent response, % at 10 µM; in the data active = percent response mostly above about 71%, no sharp cut-off; inactive = mostly below about 38%;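 also: higher means compound restores mutant binding toward wildtype level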
MEKK3-MEK5 inh: MEKK3 wild-type PB1 binding to MEK5, inhibitors, confirmation, biochemical, bead multiplex flow cytometry, single concentration, wildtype; shares compounds with MEKK3 PB1 HTS; Alexa488-MEK5 binding to MEKK3; hits give low values; binding response (% of control), % at 10 µM; 5,900 tested, 1.8% active; AID 1894, 2009;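 active = binding response below 72% of control, or above a set upper limit, though filed actives all read lower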;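 also: 100% = DMSO only wells and 0% = binding blocked by excess unlabeled MEK5; lower values mean stronger disruption of MEK5 binding to MEKK3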
Starred values were filed as active, the others as inactive; [ ] = remark or other dose.

`COC(=O)c1c(-c2ccc(C(C)(C)C)cc2)csc1NC(=O)C1C2CCC(O2)C1C(=O)O` (stereo not drawn) gave WT yeast gro inh -0.1, MEKK3 PB1 HTS 75.0*[inhibitor], ABCG2 inh -8.1, ABCB1 inh -1.3, MEKK2 WT-MEK5 92.0, MEKK2 mut-MEK5 -1.0, MEKK2wt confirm 99.0, MEKK2mut confirm -1.0 and MEKK3-MEK5 inh 105.0.
For COC(=O)c1cc(S(=O)(=O)N2CCN(Cc3ccccc3)CC2)cn1C the results were MEKK3 PB1 HTS 102.0, MEKK2 WT-MEK5 99.0 and MEKK2 mut-MEK5 -2.0.
Clc1cccc(-c2sc(Nc3ccccc3)n[n+]2-c2ccccc2)c1Cl was read as MEKK3 PB1 HTS 104.0, MEKK2 WT-MEK5 135.0*, MEKK2 mut-MEK5 13.0, MEKK2wt confirm 135.0, MEKK2mut confirm 15.0 and MEKK3-MEK5 inh 103.0.
CCOC(=O)Cc1csc(NC(=O)c2c(O)c3ccccc3n(CC(C)C)c2=O)n1 was read as WT yeast gro inh 10.9, MEKK3 PB1 HTS 73.0*[inhibitor], MEKK2 WT-MEK5 78.0, MEKK2 mut-MEK5 -9.0, MEKK2wt confirm 106.0, MEKK2mut confirm 6.0 and MEKK3-MEK5 inh 106.0.
Screening O=C(O)c1ccc(CN2C(=O)CSC2=S)cc1 returned WT yeast gro inh -29.4, MEKK3 PB1 HTS 124.0*, ABCG2 inh -7.4, ABCB1 inh -8.3, MEKK2 WT-MEK5 119.0, MEKK2 mut-MEK5 5.0, MEKK2wt confirm 98.0, MEKK2mut confirm -4.0 and MEKK3-MEK5 inh 98.0.
Screening CSc1ccc(-c2sc(Nc3ccccc3)n[n+]2-c2ccccc2)cc1 returned MEKK3 PB1 HTS 106.0, MEKK2 WT-MEK5 148.0*, MEKK2 mut-MEK5 10.0, MEKK2wt confirm 121.0, MEKK2mut confirm 31.0 and MEKK3-MEK5 inh 102.0.
For O=C(CN1C(=O)COc2ccccc21)c1cccc(Cl)c1 the results were WT yeast gro inh 20.8, MEKK3 PB1 HTS 100.0, ABCG2 inh 2.3, ABCB1 inh -0.6, MEKK2 WT-MEK5 97.0 and MEKK2 mut-MEK5 2.0.
`C#CCOCCOCCOCCNc1nc(N2CCN(C(=O)[C@H](CCCCN)n3cc([C@@H](N)CC(C)C)nn3)CC2)nc(N2CCN(C(=O)[C@H](CCCCN)n3cc([C@@H](N)CC(C)C)nn3)CC2)n1` gave WT yeast gro inh -15.5, MEKK3 PB1 HTS 96.0, ABCG2 inh 0.5, ABCB1 inh 0.0, MEKK2 WT-MEK5 136.0*, MEKK2 mut-MEK5 23.0, MEKK2wt confirm 125.0, MEKK2mut confirm 12.0 and MEKK3-MEK5 inh 98.0.
Screening O=C(CN1CCCC1)NCC12CC3CC(CC(C3)C1)C2 returned WT yeast gro inh -3.2, MEKK3 PB1 HTS 82.0*[inhibitor], ABCG2 inh 0.6, ABCB1 inh 0.1, MEKK2 WT-MEK5 91.0, MEKK2 mut-MEK5 -5.0, MEKK2wt confirm 101.0, MEKK2mut confirm 3.0 and MEKK3-MEK5 inh 103.0.
Screening O=C(NCC(=O)N(CC1CCCO1)C(C(=O)NC1CCCCC1)c1cccnc1)c1cccs1 (stereo not drawn) returned WT yeast gro inh 4.0, MEKK3 PB1 HTS 131.0*, ABCG2 inh -0.9, ABCB1 inh -0.2, MEKK2 WT-MEK5 123.0, MEKK2 mut-MEK5 3.0, MEKK2wt confirm 103.0, MEKK2mut confirm 6.0 and MEKK3-MEK5 inh 106.0.
`CS(=O)(=O)Nc1ccc(C2=NN(S(=O)(=O)c3ccccc3)C(c3cccs3)C2)cc1` (stereo not drawn) gave WT yeast gro inh 0.4, MEKK3 PB1 HTS 7.0*[inhibitor], ABCG2 inh -0.6, ABCB1 inh 0.3, MEKK2wt confirm 79.0, MEKK2mut confirm -1.0 and MEKK3-MEK5 inh 73.0.
CC(C)N=c1cc2n(-c3ccc(Cl)cc3)c3ccccc3nc-2cc1Nc1ccc(Cl)cc1 was read as MEKK3 PB1 HTS 70.0*[inhibitor], MEKK2 WT-MEK5 114.0, MEKK2 mut-MEK5 22.0, MEKK2wt confirm 95.0, MEKK2mut confirm 14.0 and MEKK3-MEK5 inh 53.0*.
`O=C(NNC(=S)Nc1ccc(Cl)cc1Cl)C1CC1` gave WT yeast gro inh -15.8, MEKK3 PB1 HTS 102.0, ABCG2 inh -1.2, ABCB1 inh 0.0, MEKK2 WT-MEK5 100.0 and MEKK2 mut-MEK5 0.0.
Screening CN(Cc1ccccc1)C(=O)c1[nH]cnc1C(=O)NCC(=O)OCc1ccccc1 returned MEKK3 PB1 HTS 102.0, MEKK2 WT-MEK5 104.0 and MEKK2 mut-MEK5 -4.0.
CCC(=O)N(Cc1cc2cc(C)c(C)cc2[nH]c1=O)C1CCCCC1 was read as WT yeast gro inh -3.4, MEKK3 PB1 HTS 99.0, ABCG2 inh 6.8, ABCB1 inh 2.1, MEKK2 WT-MEK5 99.0 and MEKK2 mut-MEK5 -1.0.
`CC(C)Oc1c(N2CCOCC2)c(=O)c1=O` gave MEKK3 PB1 HTS 103.0, MEKK2 WT-MEK5 107.0 and MEKK2 mut-MEK5 4.0.
`O=C(Cc1coc2ccc3ccccc3c12)NC1CCCc2ccccc21` (stereo not drawn) gave WT yeast gro inh 12.2, MEKK3 PB1 HTS 135.0*, ABCG2 inh 8.6, ABCB1 inh 0.5, MEKK2 WT-MEK5 106.0, MEKK2 mut-MEK5 1.0, MEKK2wt confirm 97.0, MEKK2mut confirm -9.0 and MEKK3-MEK5 inh 95.0.
Screening CC(=O)N1CC(C)Sc2ccc(S(=O)(=O)NCCc3cccc(C)c3)cc21 (stereo not drawn) returned MEKK3 PB1 HTS 103.0, MEKK2 WT-MEK5 104.0 and MEKK2 mut-MEK5 3.0.
CCS(=O)(=O)Nc1cccc(C2=NN(S(=O)(=O)c3ccc(F)cc3)C(c3cccs3)C2)c1 (stereo not drawn) was read as WT yeast gro inh -18.3, MEKK3 PB1 HTS 103.0, ABCG2 inh 4.0, ABCB1 inh 2.6, MEKK2 WT-MEK5 101.0 and MEKK2 mut-MEK5 2.0.
Screening CCOC(=O)NC(=O)CSc1nnnn1-c1ccc(Cl)cc1 returned WT yeast gro inh 15.3, MEKK3 PB1 HTS 99.0, ABCG2 inh 44.7, ABCB1 inh 1.2, MEKK2 WT-MEK5 99.0 and MEKK2 mut-MEK5 -1.0.
`CCC(C)NCCOCCOc1ccc(F)cc1` (stereo not drawn) gave WT yeast gro inh 13.1, MEKK3 PB1 HTS 2.0*[inhibitor], ABCG2 inh 0.0, ABCB1 inh 0.1, MEKK2 WT-MEK5 3.0*[inhibitor], MEKK2 mut-MEK5 -21.0, MEKK2wt confirm 101.0, MEKK2mut confirm -3.0 and MEKK3-MEK5 inh 99.0.
